The entries come from a sample that favours hits as a whole.
H69AR inhibit – proliferation blockers of H69AR lung cancer cells, primary screen, cell-based, human, 86K library | viability, % at 10 µM | 85,000 compounds, 6% hits | AID 598, 2007 | H69AR lung tumor viability, ATP luminescence, 72 h; hits give low values;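 active = viability at or below 40%; inactive = viability above 40%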;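 also: multidrug resistant small cell line overexpressing MRP-1 efflux transporter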
PTEN del growth – growth suppression of PTEN-null HCT116, primary screen, cell-based, CellTiter-Glo; HCT116 PTEN-null viability, 60 h; hits give low values; viability, % at 10 µM; 140,000 compounds, 1.2% hits;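 active = viability at or below a set limit, 4 SD under the median of all tested compounds, cut at about 3.7% in these data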;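 also: PTEN knockout HCT116 line with beta catenin targeted HCT116 as companion control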
Fibroblast inh – antiproliferative effect on LL 47 fibroblasts – human, LL 47 cells, CellTiter-Glo luminescence, primary screen; AID 719, 2007; LL 47 human lung fibroblast viability, ATP luminescence; hits give low values; viability, % at 10 µM; 85,000 compounds, 1.1% hits;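 active = viability at or below 50% in the single dose screen; inactive = viability above 50%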;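 also: compound exposure lasted 72 h before the ATP readout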
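Material: human LL 47 lung fibroblast cells; quantity: 1,150 cells/well; medium: IMEM plus 15% FBS; doses: 0.1% DMSO in all compound wells; timing: overnight attachment after seeding, then 72 h compound exposure at 37 °C; detection: CellTiter-Glo luminescence; measure: % viability of median cell-only signal; controls: cell-only wells, no compound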
HCT116 bCat-KO – primary screen for growth suppressors in beta-catenin knockout HCT116 cells (colon tumor, human); HCT116 beta-catenin knockout viability, CellTiter-Glo, 60 h; hits give low values; 140,000 compounds, 1.5% hits; AID 818, 2007; viability, % at 10 µM;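 active = viability at or under a set limit, the compound median less 4 SD, cut at about 6% in these data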
HUVEC prolif 384 – inhibitors of HUVEC proliferation, primary screen, cell-based, 384-well; 86,000 compounds, 1.1% hits; viability, % at 10 µM (by protocol); CellTiter-Glo luminescence, 72 h; hits give low values;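 active = viability at or below 30%; inactive = viability above 30%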
Each line names hits and unclear results; the compound was inactive in the other large screens.

CCOC(=O)c1nnc(-c2ccccc2)nc1NCc1ccccc1	none (no result: H69AR inhibit, Fibroblast inh, HUVEC prolif 384)
COc1cc(NC(=O)CSc2nc3ccccc3c(=O)n2C)ccc1NC(=O)c1ccco1	H69AR inhibit 24
Cc1sc(NC(=O)c2sc3nc4c(C)cccc4cc3c2N)c(C#N)c1C	HCT116 bCat-KO 3.6 (no result: H69AR inhibit, Fibroblast inh, HUVEC prolif 384)
O=C1C(c2ccnc3ccccc23)=C(O)c2ccccc21	H69AR inhibit 34
CCOC(=O)c1[nH]c(C)c(C(=O)N2CCN(c3cccc(Cl)c3)CC2)c1C	none
CCN(CCNC(=O)C1CCN(Cc2nc(-c3ccc(Cl)cc3)oc2C)CC1)c1ccccc1	H69AR inhibit 7.3, PTEN del growth 1.6, HCT116 bCat-KO 1.1, HUVEC prolif 384 3.9
c1ccc(CCN2CN(CCCN3CCOCC3)c3nc4ccccc4n3C2)cc1	none
CCn1c2ccccc2c2cc(C3C(C#N)=C(N)Oc4n[nH]c(COC)c43)ccc21 (stereo not drawn)	HCT116 bCat-KO 2.3, HUVEC prolif 384 5.6
Cc1cc(C(=O)OCC(=O)NCc2ccco2)c(C)n1-c1ccc(F)cc1	H69AR inhibit 21
CCc1ccc(C2=NNC(=Nc3cccc(S(=O)(=O)N(C)C)c3)SC2)cc1	HCT116 bCat-KO 3.9 (no result: H69AR inhibit, Fibroblast inh, HUVEC prolif 384)
CCOC(=O)Cc1csc(NC(=O)NC2(C(F)(F)F)Oc3ccccc3O2)n1	H69AR inhibit 17
CC1Cc2ccccc2N1Cc1nc2cc(Cl)ccc2c(=O)[nH]1 (stereo not drawn)	H69AR inhibit 25
CCCCC1CCC(C(=O)N2CCOCC2)CC1 (stereo not drawn)	none (no result: H69AR inhibit, Fibroblast inh, HUVEC prolif 384)
CCCn1c(=S)[nH]c2cc(OC)c(OC)cc2c1=O	H69AR inhibit 35.4
CCc1ccc2[nH]c(=O)c(CN(Cc3ccccc3OC)Cc3nnnn3Cc3ccco3)cc2c1	H69AR inhibit 12.4
CCOC(=O)Nc1cc(=O)c2ccccc2o1	H69AR inhibit 14 (no result: Fibroblast inh)
COc1ccc(C2C3=C(CC(C)(C)CC3=O)Nc3c2c(=O)[nH]c(=O)n3Cc2ccccc2)cc1 (stereo not drawn)	none
CCCCc1oc2ccccc2c1C(=O)c1cc(I)c(OCCN(CC)CC)c(I)c1	H69AR inhibit 2.1, HUVEC prolif 384 17
O=C(Nc1ccccc1)Nc1nccs1	none
CCOC(=O)CN(C(=O)CSc1nnc(Cc2ccccc2)n1-c1ccc(C)cc1)c1ccccc1	none
O=C(c1ccco1)N1CCN(C/C=C/c2ccccc2)CC1	none
CC1(C)CC2CC(C)(CN2C(=O)COc2cccc3ccccc23)C1 (stereo not drawn)	none
NC(=O)c1c(NC(=O)CSc2nnc(-c3ccccc3)n2CC2CCCO2)sc2c1CCC2 (stereo not drawn)	H69AR inhibit 33
Cc1ccc2nc(/C(C#N)=C\c3ccc([N+](=O)[O-])o3)[nH]c2c1	PTEN del growth 1.5, HCT116 bCat-KO 1.9 (no result: H69AR inhibit, Fibroblast inh, HUVEC prolif 384)
CCCc1sc(N/N=C/c2ccccn2)nc1-c1ccc(F)cc1	H69AR inhibit 13, PTEN del growth 3.1, Fibroblast inh 19, HCT116 bCat-KO 3.2, HUVEC prolif 384 15
O=C(Oc1cccc2cccnc12)c1ccc(Br)o1	none
CCNc1nc(C)c2cc(Br)c(=O)n(CC)c2n1	Fibroblast inh 37
O=C(O)CCC(=O)Nc1ccc(F)cc1	none
COc1ccccc1NC(=O)c1ccc(-c2ccc(Br)cc2)o1	H69AR inhibit 19
COC(=O)c1oc2c(c1C)C1(CCC2)SCCS1	H69AR inhibit 37
O=C(CSc1nc(-c2ccco2)cc(C(F)(F)F)n1)Nc1ccc(C(=O)N2CCOCC2)cc1	none
CCOC(=O)COc1ccc(S(=O)(=O)NCC2CCCO2)cc1 (stereo not drawn)	none
CCCCCc1nc2ccccc2c(=O)n1NC(=O)c1c(O)c2cccc3c2n(c1=O)CCC3	H69AR inhibit 27.3 (no result: PTEN del growth, HCT116 bCat-KO)
Cc1cc(C(=O)N/N=C/c2cc(Br)cc(Br)c2OC(=O)c2ccccc2)n[nH]1	HCT116 bCat-KO 5.1 (no result: H69AR inhibit, Fibroblast inh, HUVEC prolif 384)
N#C/C(=C\c1cccs1)C(=O)NCc1cccnc1	none (no result: H69AR inhibit, Fibroblast inh, HUVEC prolif 384)
Cc1ccc(-c2nnc(SCC(=O)Nc3sc(C)c(C)c3C#N)n2C)cc1	none
COc1ccc(-c2c(C)nn(-c3ccccc3)c2N)cc1OC	none
COc1cc2c(cc1NC(=O)CSc1cccc[n+]1[O-])oc1ccccc12	none (no result: H69AR inhibit, Fibroblast inh, HUVEC prolif 384)
COc1ccc(C(CCNCc2ccccc2)c2ccc(F)cc2)cc1 (stereo not drawn)	PTEN del growth 2.4, HCT116 bCat-KO 2.0 (no result: H69AR inhibit, Fibroblast inh, HUVEC prolif 384)
Cn1c(=O)c2c(SCC(=O)N3CCOCC3)nc(CC(C)(C)C)nc2n(C)c1=O	H69AR inhibit 24, Fibroblast inh 35

High-throughput results (PubChem)
